System: Hepatitis C virus
Test: Percent inhibition against Hepatitis C virus replication in a cell culture model
Format: functional, Hepacivirus hominis
Details: not given
Method in brief: (§1)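 HCV replicon Huh-Luc/neo cells grown to confluence, then treated with varying drug concentrations in DMEM with 10% dFBS for 3 days. Medium was removed and cells lysed in passive lysis buffer, shaken 15 min at room temperature. Lysate was mixed with luciferase substrate and luminescence read immediately as the measure of replicon activity.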

Row | Compound | Inhibition [%]
1 | O=C1c2cc3ccc4c(c3c(-c3ccc5c(c3)OCO5)c2C(=O)N1CCCOCc1ccccc1)OCO4 | 62
2 | O=c1[nH][nH]c(=O)c2c(-c3ccc4c(c3)OCO4)c3c4c(cc(Br)c3cc12)OCO4 | 45

System: Hepatitis B virus
Test: Effective concentration to inhibit 50 % of hepatitis B virus replication in a cell culture model (3.4>10)
Format: functional, organism-based
Details: not given

Row | Compound | EC50 [µM]
3 | O=C(O)c1cc2ccc3c(c2c(-c2ccc4c(c2)OCO4)c1CO)OCO3 | > 3.4

System: Human alphaherpesvirus 1
Test: Effective concentration to inhibit 50 % of Herpes simplex virus type 1 replication in a cell culture model
Format: functional, organism-based
Details: not given

Row | Compound | EC50 [µM]
4 | Nc1nc2c(ncn2COCCO)c(=O)[nH]1 [ACYCLOVIR] | 8

System: Human alphaherpesvirus 1
Test: Effective concentration to inhibit 50% of herpes simplex virus type 1 replication in a cell culture model
Format: functional, organism-based
Details: not given

Row | Compound | EC50 [µM]
5 | CCOC(=O)c1c(C(=O)OCC)c(-c2ccc3c(c2)OCO3)c2c3c(ccc2c1O)OCO3 | > 50
6 | O=C1c2cc3ccc4c(c3c(-c3ccc5c(c3)OCO5)c2C(=O)N1CCCOCc1ccccc1)OCO4 | > 50
7 | O=C(O)c1cc2c(Cl)cc3c(c2c(-c2ccc4c(c2)OCO4)c1CO)OCO3 | > 50
8 | O=C(O)c1cc2ccc3c(c2c(-c2ccc4c(c2)OCO4)c1CO)OCO3 | 9
9 | O=C1OCc2c1cc1ccc3c(c1c2-c1ccc2c(c1)OCO2)OCO3 [HELIOXANTHIN] | 2
10 | O=C1c2cc3ccc4c(c3c(-c3ccc5c(c3)OCO5)c2C(=O)N1CCCO)OCO4 | > 30
11 | O=C1OCc2c1cc1c(Cl)cc3c(c1c2-c1ccc2c(c1)OCO2)OCO3 | 23
12 | O=c1[nH][nH]c(=O)c2c(-c3ccc4c(c3)OCO4)c3c4c(cc(Br)c3cc12)OCO4 | 16

System: Human alphaherpesvirus 2
Test: Effective concentration to inhibit 50% of herpes simplex virus type 2 replication in a cell culture model
Format: functional, organism-based
Details: not given

Row | Compound | EC50 [µM]
13 | O=C1c2cc3ccc4c(c3c(-c3ccc5c(c3)OCO5)c2C(=O)N1CCCOCc1ccccc1)OCO4 | > 50
14 | O=C(O)c1cc2c(Cl)cc3c(c2c(-c2ccc4c(c2)OCO4)c1CO)OCO3 | > 20
15 | O=C(O)c1cc2ccc3c(c2c(-c2ccc4c(c2)OCO4)c1CO)OCO3 | 25
16 | O=C1OCc2c1cc1ccc3c(c1c2-c1ccc2c(c1)OCO2)OCO3 [HELIOXANTHIN] | 35
17 | O=C1c2cc3ccc4c(c3c(-c3ccc5c(c3)OCO5)c2C(=O)N1CCCO)OCO4 | > 30
18 | O=C1OCc2c1cc1c(Cl)cc3c(c1c2-c1ccc2c(c1)OCO2)OCO3 | > 25
19 | O=c1[nH][nH]c(=O)c2c(-c3ccc4c(c3)OCO4)c3c4c(cc(Br)c3cc12)OCO4 | > 20

System: Hepatitis B virus
Test: Effective concentration to inhibit 50% of hepatitis B virus replication in a cell culture model
Format: functional, organism-based
Details: not given

Row | Compound | EC50 [µM]
20 | CCOC(=O)c1c(C(=O)OCC)c(-c2ccc3c(c2)OCO3)c2c3c(ccc2c1O)OCO3 | > 10
21 | O=C(O)c1cc2c(Cl)cc3c(c2c(-c2ccc4c(c2)OCO4)c1CO)OCO3 | > 10
22 | Nc1nc2c(ncn2COCCO)c(=O)[nH]1 [ACYCLOVIR] | 0.02
23 | O=C1OCc2c1cc1ccc3c(c1c2-c1ccc2c(c1)OCO2)OCO3 [HELIOXANTHIN] | > 1
24 | O=C1c2cc3ccc4c(c3c(-c3ccc5c(c3)OCO5)c2C(=O)N1CCCO)OCO4 | > 20
25 | O=C1OCc2c1cc1c(Cl)cc3c(c1c2-c1ccc2c(c1)OCO2)OCO3 | > 60
26 | O=c1[nH][nH]c(=O)c2c(-c3ccc4c(c3)OCO4)c3c4c(cc(Br)c3cc12)OCO4 | > 10

System: Hepatitis C virus
Test: Effective concentration to inhibit 50% of hepatitis C virus replication in a cell culture model
Format: functional, organism-based, Hepacivirus hominis
Details: not given
Method in brief: as §1

Row | Compound | EC50 [µM]
27 | CCOC(=O)c1c(C(=O)OCC)c(-c2ccc3c(c2)OCO3)c2c3c(ccc2c1O)OCO3 | > 10
28 | O=C1c2cc3ccc4c(c3c(-c3ccc5c(c3)OCO5)c2C(=O)N1CCCOCc1ccccc1)OCO4 | 10
29 | O=C(O)c1cc2c(Cl)cc3c(c2c(-c2ccc4c(c2)OCO4)c1CO)OCO3 | > 10
30 | O=C(O)c1cc2ccc3c(c2c(-c2ccc4c(c2)OCO4)c1CO)OCO3 | 10
31 | O=C1OCc2c1cc1ccc3c(c1c2-c1ccc2c(c1)OCO2)OCO3 [HELIOXANTHIN] | > 3
32 | O=C1c2cc3ccc4c(c3c(-c3ccc5c(c3)OCO5)c2C(=O)N1CCCO)OCO4 | > 10
33 | O=C1OCc2c1cc1c(Cl)cc3c(c1c2-c1ccc2c(c1)OCO2)OCO3 | > 10
34 | O=c1[nH][nH]c(=O)c2c(-c3ccc4c(c3)OCO4)c3c4c(cc(Br)c3cc12)OCO4 | 3

System: not listed separately
Test: Effective concentration to inhibit 50% of human immunodeficiency virus replication in a cell culture model
Format: functional
Details: not given

Row | Compound | EC50 [µM]
35 | CCOC(=O)c1c(C(=O)OCC)c(-c2ccc3c(c2)OCO3)c2c3c(ccc2c1O)OCO3 | > 15
36 | O=C1c2cc3ccc4c(c3c(-c3ccc5c(c3)OCO5)c2C(=O)N1CCCOCc1ccccc1)OCO4 | > 100
37 | O=C(O)c1cc2c(Cl)cc3c(c2c(-c2ccc4c(c2)OCO4)c1CO)OCO3 | > 60
38 | O=C(O)c1cc2ccc3c(c2c(-c2ccc4c(c2)OCO4)c1CO)OCO3 | > 10
39 | O=C1OCc2c1cc1ccc3c(c1c2-c1ccc2c(c1)OCO2)OCO3 [HELIOXANTHIN] | > 2.5
40 | O=C1c2cc3ccc4c(c3c(-c3ccc5c(c3)OCO5)c2C(=O)N1CCCO)OCO4 | > 22
41 | O=C1OCc2c1cc1c(Cl)cc3c(c1c2-c1ccc2c(c1)OCO2)OCO3 | > 50
42 | O=c1[nH][nH]c(=O)c2c(-c3ccc4c(c3)OCO4)c3c4c(cc(Br)c3cc12)OCO4 | 2.5

System: Human gammaherpesvirus 4
Test: Effective concentration to inhibit 50 % of Epstein Barr virus replication in a cell culture model
Format: functional, organism-based, epsteinBarr virus
Details: not given

Row | Compound | EC50 [µM]
43 | Nc1ccn([C@@H]2CS[C@H](CO)O2)c(=O)n1 [LAMIVUDINE] | 0.4

System: Human gammaherpesvirus 4
Test: Effective concentration to inhibit 50% of epstein Barr virus replication in a cell culture model
Format: functional, organism-based
Details: not given

Row | Compound | EC50 [µM]
44 | CCOC(=O)c1c(C(=O)OCC)c(-c2ccc3c(c2)OCO3)c2c3c(ccc2c1O)OCO3 | > 10
45 | O=C1c2cc3ccc4c(c3c(-c3ccc5c(c3)OCO5)c2C(=O)N1CCCOCc1ccccc1)OCO4 | > 5
46 | O=C(O)c1cc2c(Cl)cc3c(c2c(-c2ccc4c(c2)OCO4)c1CO)OCO3 | > 20
47 | O=C(O)c1cc2ccc3c(c2c(-c2ccc4c(c2)OCO4)c1CO)OCO3 | > 20
48 | O=C1OCc2c1cc1ccc3c(c1c2-c1ccc2c(c1)OCO2)OCO3 [HELIOXANTHIN] | > 20
49 | O=C1c2cc3ccc4c(c3c(-c3ccc5c(c3)OCO5)c2C(=O)N1CCCO)OCO4 | > 5
50 | O=C1OCc2c1cc1c(Cl)cc3c(c1c2-c1ccc2c(c1)OCO2)OCO3 | > 20
51 | O=c1[nH][nH]c(=O)c2c(-c3ccc4c(c3)OCO4)c3c4c(cc(Br)c3cc12)OCO4 | > 20

System: not listed separately
Test: Effective concentration to inhibit 50% of cytomegalovirus (CMV) replication in a cell culture model
Format: functional
Details: not given

Row | Compound | EC50 [µM]
52 | O=C(O)c1cc2c(Cl)cc3c(c2c(-c2ccc4c(c2)OCO4)c1CO)OCO3 | > 20
53 | O=C(O)c1cc2ccc3c(c2c(-c2ccc4c(c2)OCO4)c1CO)OCO3 | 2.5
54 | O=C1OCc2c1cc1ccc3c(c1c2-c1ccc2c(c1)OCO2)OCO3 [HELIOXANTHIN] | 7.3
55 | O=C1c2cc3ccc4c(c3c(-c3ccc5c(c3)OCO5)c2C(=O)N1CCCO)OCO4 | 8.1
56 | O=C1OCc2c1cc1c(Cl)cc3c(c1c2-c1ccc2c(c1)OCO2)OCO3 | 8.8

System: CCRF-CEM
Test: Cytotoxicity against CEM cell lines of human
Format: functional
Details: read-out: ID50 (the source's name)

Row | Compound | IC50 [µM]
57 | CCOC(=O)c1c(C(=O)OCC)c(-c2ccc3c(c2)OCO3)c2c3c(ccc2c1O)OCO3 | 39
58 | O=C1c2cc3ccc4c(c3c(-c3ccc5c(c3)OCO5)c2C(=O)N1CCCOCc1ccccc1)OCO4 | > 100
59 | O=C(O)c1cc2c(Cl)cc3c(c2c(-c2ccc4c(c2)OCO4)c1CO)OCO3 | > 100
60 | O=C(O)c1cc2ccc3c(c2c(-c2ccc4c(c2)OCO4)c1CO)OCO3 | 30
61 | O=C1OCc2c1cc1ccc3c(c1c2-c1ccc2c(c1)OCO2)OCO3 [HELIOXANTHIN] | 30
62 | O=C1c2cc3ccc4c(c3c(-c3ccc5c(c3)OCO5)c2C(=O)N1CCCO)OCO4 | 27
63 | O=C1OCc2c1cc1c(Cl)cc3c(c1c2-c1ccc2c(c1)OCO2)OCO3 | 27
64 | O=c1[nH][nH]c(=O)c2c(-c3ccc4c(c3)OCO4)c3c4c(cc(Br)c3cc12)OCO4 | 28

System: MT2
Test: Cytotoxicity against MT-2 cell lines of human
Format: functional
Details: read-out: ID50 (the source's name)

Row | Compound | IC50 [µM]
65 | CCOC(=O)c1c(C(=O)OCC)c(-c2ccc3c(c2)OCO3)c2c3c(ccc2c1O)OCO3 | 15
66 | O=C1c2cc3ccc4c(c3c(-c3ccc5c(c3)OCO5)c2C(=O)N1CCCOCc1ccccc1)OCO4 | > 100
67 | O=C(O)c1cc2c(Cl)cc3c(c2c(-c2ccc4c(c2)OCO4)c1CO)OCO3 | 60
68 | O=C(O)c1cc2ccc3c(c2c(-c2ccc4c(c2)OCO4)c1CO)OCO3 | 10
69 | O=C1OCc2c1cc1ccc3c(c1c2-c1ccc2c(c1)OCO2)OCO3 [HELIOXANTHIN] | 2.5
70 | O=C1c2cc3ccc4c(c3c(-c3ccc5c(c3)OCO5)c2C(=O)N1CCCO)OCO4 | 22
71 | O=C1OCc2c1cc1c(Cl)cc3c(c1c2-c1ccc2c(c1)OCO2)OCO3 | 50
72 | O=c1[nH][nH]c(=O)c2c(-c3ccc4c(c3)OCO4)c3c4c(cc(Br)c3cc12)OCO4 | > 100

System: Human alphaherpesvirus 2
Test: Effective concentration to inhibit 50 % of Herpes simplex virus type 2 replication in a cell culture model
Details: Oryctolagus cuniculus

Row | Compound | EC50 [µM]
73 | CCOC(=O)c1c(C(=O)OCC)c(-c2ccc3c(c2)OCO3)c2c3c(ccc2c1O)OCO3 | > 50

System: Human alphaherpesvirus 2
Test: Effective concentration to inhibit 50 % of herpes simplex virus type 2 replication in a cell culture model;ND=Not determined
Details: Oryctolagus cuniculus

Row | Compound | EC50 [µM]
74 | Nc1nc2c(ncn2COCCO)c(=O)[nH]1 [ACYCLOVIR] | 51
